How the values were obtained:
[1] = system: HFF; assay: Ratio of Effective concentration to inhibit vaccinia virus plaque formation to that of half maximal cytotoxic concentration in human foreskin fibroblast (HFF) cells; type: functional
[2] = system: HFF; assay: Effective concentration required to inhibit vaccinia virus plaque formation in human foreskin fibroblast (HFF) cells; type: functional, cell-based
[3] = system: HFF; assay: Effective concentration required to inhibit cowpox virus plaque formation in human foreskin fibroblast (HFF) cells; type: functional, cell-based
[4] = system: HFF; assay: Ratio of Effective concentration to inhibit cowpox virus plaque formation to that of half maximal cytotoxic concentration in human foreskin fibroblast (HFF) cells; type: functional
[5] = system: HFF; assay: Half-maximal cytotoxic concentration in human foreskin fibroblast (HFF) cells; type: functional
Procedure, shortened: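 Primary HFF cells seeded at 2.5 × 10^4/well in 96-well plates 24 h ahead. Exposed 7 d at 37 °C to drug in MEM/2% FBS, 1:5 serial dilutions, final 100 to 0.032 µg/mL.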

Row | SMILES | SI [1] | EC50 [2] | EC50 [3] | SI [4] | CC50 [5]
1 | CN1C(=O)/C(=N\NC(N)=S)c2ccccc21 [METHISAZONE] | >129 | 3.3 µM | 14 µM | >31 | > 427 µM
2 | Nc1ccn(C[C@@H](CO)OCP(=O)(O)O)c(=O)n1.O.O [CIDOFOVIR] | >12 | 27 µM | 38 µM | >8.3 | > 317 µM
3 | NC(=S)/N=N/c1c(O)[nH]c2ccccc12 | >32 | 14 µM | 60 µM | >7.6 | > 454 µM

— ChEMBL document CHEMBL1143612, “Combinatorial optimization of isatin-beta-thiosemicarbazones as anti-poxvirus agents” (J Med Chem, 2005)
